The values that follow come from ChEMBL document CHEMBL2046405, “BACE1 Inhibitor Peptides: Can an Infinitely Small k cat Value Turn the Substrate of an Enzyme into Its Inhibitor?” (ACS Med Chem Lett, 2012).

Active and inactive are the calls of the source. The rule behind the calls is not given here. Where a SMILES comes first, the peptide text is derived from it. [ ]: non-standard residue; d: D form. The star is where a group is joined. Orotyl(5-F) = O=C(c1[nH]c(=O)[nH]c(=O)c1F)*; Dap = NC[C@H](N)C(=O)O Some results are limits rather than exact numbers.

Experiment [1] has as its target T1, Beta-secretase 1 (Homo sapiens, UniProt P56817). Briefly: Inhibition of human recombinant BACE1 using 7-methoxycoumarin-4-yl)acetyl-Ser-Glu-Val-Asn-Leu*Asp-Ala- Glu-Phe-Arg-Lys(2,4-dinitrophenyl)-Arg-Arg-NH2 as substrate at 2 uM by FRET assay. In a few lines: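 Recombinant human BACE1 incubated with FRET substrate and 2.0 μM compound in incubation buffer for 1 h. The N-terminal substrate cleavage fragment was measured by RP-HPLC with fluorescence detection.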

Experiment [2] deals with T1, Beta-secretase 1. Put plainly: Inhibition of human recombinant BACE1 using 7-methoxycoumarin-4-yl)acetyl-Ser-Glu-Val-Asn-Leu*Asp-Ala- Glu-Phe-Arg-Lys(2,4-dinitrophenyl)-Arg-Arg-NH2 as substrate by FRET assay. The method in brief: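 Recombinant human BACE1 and FRET substrate incubated 1 h in incubation buffer with compound at 2.0 or 0.2 μM. The N-terminal cleavage fragment was analysed by reverse-phase HPLC with fluorescence detection.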

Experiment [3] deals with T1, Beta-secretase 1. Put plainly: Activity of human recombinant BACE1 after 1 hr. In a few lines: (§1)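 Peptides incubated with recombinant human BACE1 for 1 or 24 h in buffer, at the same BACE1 and peptide concentrations as the inhibition assay. The buffer was analysed by HPLC for the product of cleavage at the P1–P1′ amide bond.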
Experiment [4] concerns the target T1, Beta-secretase 1. Put plainly: Activity of human recombinant BACE1 after 24 hrs. The method in brief:
as §1

For experiment [5], the target named is T1, Beta-secretase 1. Put plainly: Inhibition of human recombinant BACE1 using 7-methoxycoumarin-4-yl)acetyl-Ser-Glu-Val-Asn-Leu*Asp-Ala- Glu-Phe-Arg-Lys(2,4-dinitrophenyl)-Arg-Arg-NH2 as substrate at 0.2 uM by FRET assay. In a few lines:
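Recombinant human BACE1 incubated with FRET substrate and 0.2 μM compound in incubation buffer for 1 h. The N-terminal cleavage fragment of the substrate was quantified by RP-HPLC with fluorescence detection.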

T1 sequence (P56817 whole entry, the tested form may be a part): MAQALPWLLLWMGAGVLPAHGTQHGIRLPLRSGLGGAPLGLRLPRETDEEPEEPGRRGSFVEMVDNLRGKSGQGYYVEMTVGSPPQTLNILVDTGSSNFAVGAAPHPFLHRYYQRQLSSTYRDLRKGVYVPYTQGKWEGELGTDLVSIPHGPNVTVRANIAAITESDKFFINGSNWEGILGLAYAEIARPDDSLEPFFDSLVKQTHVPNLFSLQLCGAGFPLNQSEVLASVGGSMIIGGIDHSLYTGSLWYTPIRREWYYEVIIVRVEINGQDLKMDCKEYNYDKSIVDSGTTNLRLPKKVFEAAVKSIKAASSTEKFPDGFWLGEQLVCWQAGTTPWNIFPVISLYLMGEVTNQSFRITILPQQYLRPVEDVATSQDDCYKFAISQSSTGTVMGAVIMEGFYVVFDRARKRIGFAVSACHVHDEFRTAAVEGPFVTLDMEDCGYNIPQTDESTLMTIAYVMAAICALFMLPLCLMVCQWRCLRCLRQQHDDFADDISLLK

`CC(C)C[C@H](NC(=O)[C@@H](NC(=O)[C@@H](N)CCC(=O)O)C(C)C)C(=O)N[C@@H](Cc1ccccc1)C(=O)N[C@H](CO)C(=O)N[C@@H](C)C(=O)N[C@@H](CCC(=O)O)C(=O)N[C@@H](Cc1ccccc1)C(=O)O`: at Beta-secretase 1 [1], the inhibition came out at 28%.
Take `CC(C)C[C@H](NC(=O)[C@@H](NC(=O)[C@@H](N)CCC(=O)O)C(C)C)C(=O)N[C@@H](Cc1ccccc1)C(=O)N[C@H](CO)C(=O)O`: the inhibition on Beta-secretase 1 [1] amounted to 23%.
Consider `CC(C)C[C@H](NC(=O)[C@@H](NC(=O)[C@@H](N)CNC(=O)c1[nH]c(=O)[nH]c(=O)c1F)C(C)C)C(=O)N[C@@H](Cc1ccccc1)C(=O)O` (H-[Dap](Orotyl(5-F))VLF-OH), for which the half-inhibitory concentration (IC50) at Beta-secretase 1 [2] is 184 nM. Moreover, the result at Beta-secretase 1 [3] and at Beta-secretase 1 [4] was Active. For the same molecule, the inhibition came out at 90% on Beta-secretase 1 [1] and 54% on Beta-secretase 1 [5].
As to `CC(C)[C@H](NC(=O)[C@@H](N)CNC(=O)c1[nH]c(=O)[nH]c(=O)c1F)C(=O)N[C@@H](CC1CCCCC1)C(=O)N[C@@H](Cc1ccccc1)C(=O)N[C@H](CC(N)=O)C(=O)O`, the IC50 at Beta-secretase 1 [2] stood at 141 nM. The inhibition at Beta-secretase 1 [1] is 92%; at Beta-secretase 1 [5], 58%.
For `CC(C)[C@H](NC(=O)[C@@H](N)CNC(=O)c1[nH]c(=O)[nH]c(=O)c1F)C(=O)N[C@@H](CC1CCCCC1)C(=O)N[C@@H](Cc1ccccc1)C(=O)N[C@H](CO)C(=O)O`, on Beta-secretase 1 [2], the IC50 was 163 nM. Further, the figures for the inhibition on Beta-secretase 1 [1] and on Beta-secretase 1 [5] were 92% and 54%, respectively.
Consider `CC(C)C[C@H](NC(=O)[C@@H](NC(=O)[C@@H](N)CNC(=O)c1[nH]c(=O)[nH]c(=O)c1F)C(C)C)C(=O)N[C@@H](Cc1ccccc1)[C@@H](O)C(=O)Nc1cccc(C(=O)O)c1`, for which the concentration for half-maximal inhibition (IC50) on Beta-secretase 1 [2] came out at 26 nM.
Regarding `CC(C)C[C@H](NC(=O)[C@@H](NC(=O)[C@@H](N)CCC(=O)O)C(C)C)C(=O)N[C@@H](Cc1ccccc1)C(=O)N[C@H](CN)C(=O)N[C@@H](C)C(=O)N[C@@H](CCC(=O)O)C(=O)N[C@@H](Cc1ccccc1)C(=O)O`, the inhibition at Beta-secretase 1 [1] was determined as 15%.
On to `CC(C)C[C@H](NC(=O)[C@@H](NC(=O)[C@@H](N)CNC(=O)c1[nH]c(=O)[nH]c(=O)c1F)C(C)C)C(=O)N[C@@H](Cc1ccccc1)C(=O)N[C@@H](C(=O)O)C(C)C`, for which the IC50 at Beta-secretase 1 [2] was 82 nM. For the same molecule, the inhibition at Beta-secretase 1 [1] is 94%; on Beta-secretase 1 [5] it was 69%.
Take `CC(C)C[C@H](NC(=O)[C@@H](NC(=O)[C@@H](N)CCC(=O)O)C(C)C)C(=O)N[C@@H](Cc1ccccc1)C(=O)N[C@@H](CS)C(=O)N[C@@H](C)C(=O)N[C@@H](CCC(=O)O)C(=O)N[C@@H](Cc1ccccc1)C(=O)O`: the inhibition at Beta-secretase 1 [1] is less than 5%.
For `CC(C)C[C@H](NC(=O)[C@@H](NC(=O)[C@@H](N)CNC(=O)c1[nH]c(=O)[nH]c(=O)c1F)C(C)C)C(=O)N[C@@H](Cc1ccccc1)C(=O)N[C@@H](CC(N)=O)C(=O)O`, the concentration for half-maximal inhibition (IC50) at Beta-secretase 1 [2] is 173 nM. The outcome at Beta-secretase 1 [3] and on Beta-secretase 1 [4] was inactive. The inhibition at Beta-secretase 1 [1] amounted to 89%; on Beta-secretase 1 [5] it was 56%.
As for `CC(C)C[C@H](NC(=O)[C@@H](NC(=O)[C@@H](N)CNC(=O)c1[nH]c(=O)[nH]c(=O)c1F)C(C)C)C(=O)N[C@@H](Cc1ccccc1)C(=O)N[C@H](C)C(=O)O`, the IC50 at Beta-secretase 1 [2] stood at 169 nM. Besides, the figures for the inhibition at Beta-secretase 1 [1] and on Beta-secretase 1 [5] were 93% and 53%, respectively.
As to `CC(C)[C@H](NC(=O)[C@@H](N)CCC(=O)O)C(=O)N[C@@H](CC(N)=O)C(=O)N[C@@H](Cc1ccccc1)C(=O)O` (H-EVNF-OH), at Beta-secretase 1 [1], the inhibition is less than 5%.
For the molecule `CC(C)C[C@H](NC(=O)[C@@H](NC(=O)[C@@H](N)CNC(=O)c1[nH]c(=O)[nH]c(=O)c1F)C(C)C)C(=O)N[C@@H](Cc1ccccc1)C(=O)N[C@@H](CO)C(=O)O`, at Beta-secretase 1 [2], the IC50 is 263 nM. Moreover, the outcome on Beta-secretase 1 [3] and at Beta-secretase 1 [4] was inactive. The inhibition turned out to be 85% at Beta-secretase 1 [1] and 48% on Beta-secretase 1 [5].
Consider `CC(C)C[C@H](NC(=O)[C@@H](NC(=O)[C@@H](N)CCC(=O)O)C(C)C)C(=O)N[C@@H](Cc1ccccc1)C(=O)N[C@H](CS)C(=O)N[C@@H](C)C(=O)N[C@@H](CCC(=O)O)C(=O)N[C@@H](Cc1ccccc1)C(=O)O`, for which the inhibition at Beta-secretase 1 [1] was 28%.
Same read-out and setting: then `CC(C)[C@H](NC(=O)[C@@H](N)CCC(=O)O)C(=O)N[C@@H](CCCCN)C(=O)N[C@@H](Cc1ccccc1)C(=O)O` (H-EVKF-OH), with 10%; and `CC(C)C[C@H](NC(=O)[C@@H](NC(=O)[C@@H](N)CCC(=O)O)C(C)C)C(=O)N[C@@H](Cc1ccccc1)C(=O)O` (H-EVLF-OH), with 8%.
Consider `CC(C)C[C@H](NC(=O)[C@@H](NC(=O)[C@@H](N)CCC(=O)O)C(C)C)C(=O)N[C@@H](Cc1ccccc1)C(=O)N[C@H](CC(N)=O)C(=O)O`, for which the inhibition at Beta-secretase 1 [1] is 29%.
On the same count and under the same terms, then `CC(C)[C@H](NC(=O)[C@@H](N)CNC(=O)c1[nH]c(=O)[nH]c(=O)c1F)C(=O)N[C@@H](CC(N)=O)C(=O)N[C@@H](Cc1ccccc1)C(=O)O` (H-[Dap](Orotyl(5-F))VNF-OH), with less than 5%.
As to `CC(C)C[C@H](NC(=O)[C@@H](NC(=O)[C@@H](N)CNC(=O)c1[nH]c(=O)[nH]c(=O)c1F)C(C)C)C(=O)N[C@@H](Cc1ccccc1)C(=O)N[C@H](CO)C(=O)O`, the IC50 on Beta-secretase 1 [2] was found to be 138 nM. Moreover, the outcome on Beta-secretase 1 [3] and on Beta-secretase 1 [4] was inactive. The inhibition on Beta-secretase 1 [1] was determined as 94%; at Beta-secretase 1 [5], 57%.
`CC(C)C[C@H](NC(=O)[C@@H](NC(=O)[C@@H](N)CNC(=O)c1[nH]c(=O)[nH]c(=O)c1F)C(C)C)C(=O)N[C@@H](Cc1ccccc1)C(=O)N[C@H](CC(N)=O)C(=O)O`: on Beta-secretase 1 [2], the IC50 is 86 nM. Moreover, the result at Beta-secretase 1 [3] and on Beta-secretase 1 [4] was inactive. Besides, the inhibition at Beta-secretase 1 [1] was found to be 95%; on Beta-secretase 1 [5], 65%.
On to `CC(C)C[C@H](NC(=O)[C@@H](NC(=O)[C@@H](N)CCC(=O)O)C(C)C)C(=O)N[C@@H](Cc1ccccc1)C(=O)N[C@@H](CN)C(=O)N[C@@H](C)C(=O)N[C@@H](CCC(=O)O)C(=O)N[C@@H](Cc1ccccc1)C(=O)O`, for which the inhibition at Beta-secretase 1 [1] amounted to 7%.
For `CC(C)[C@H](NC(=O)[C@@H](N)CNC(=O)c1[nH]c(=O)[nH]c(=O)c1F)C(=O)N[C@@H](CC(N)=O)C(=O)N[C@@H](Cc1ccccc1)C(=O)N[C@@H](CC(N)=O)C(=O)O` (H-[Dap](Orotyl(5-F))VNFN-OH), the inhibition on Beta-secretase 1 [1] is less than 5%.
Consider `CC(C)C[C@H](NC(=O)[C@@H](NC(=O)[C@@H](N)CCC(=O)O)C(C)C)C(=O)N[C@@H](Cc1ccccc1)C(=O)N[C@@H](CO)C(=O)N[C@@H](C)C(=O)N[C@@H](CCC(=O)O)C(=O)N[C@@H](Cc1ccccc1)C(=O)O`, for which the inhibition at Beta-secretase 1 [1] came to 6%.
